Laboratory results reported in ChEMBL document CHEMBL3046408, “Disease control effect of strevertenes produced by Streptomyces psammoticus against tomato fusarium wilt” (J Agric Food Chem, 2011).
Values after ≈ are worked out from the molar mass of the structure shown. Active and inactive are the calls of the source. The rule behind the calls is not given here.

Key:
Solanum lycopersicum = test: Phytotoxicity in Solanum lycopersicum (tomato) plants upto 500 ug/mL; assay type: organism-based; details: in vivo
[1] = system: Fusarium oxysporum f. sp. lycopersici; test: Antifungal activity against Fusarium oxysporum f.sp. lycopersici JCM 12575 in tomato plants assessed as inhibition of Fusarium wilt disease severity at 1 ug/mL measured after 10 days of inoculation under green house condition; assay type: functional, organism-based
Method in brief: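 Greenhouse assay. F. oxysporum f.sp. lycopersici JCM 12575 was grown in Czapek Dox broth at 28 °C for 14 days, and the inoculum was 2 × 10^6 conidia/mL. Wounded tomato seedling roots were dipped for 10 min, potted, and soil-drenched with 5 mL of compound (1, 10, 100, 500 μg/mL); controls received sterile water. Plants spent 24 h in a 28 °C dew chamber, then went to the greenhouse. Disease severity was scored 0-5 at 10 days post-inoculation.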

Rhizoctonia solani = test: Antifungal activity against Rhizoctonia solani assessed as complete growth inhibition after 1 to 3 days by CLSI M38-A method; assay type: functional
Method in brief: (§1)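 CLSI M38-A microdilution in 96-well plates, inoculated with mycelial-fragment suspensions at a final (0.5-5) × 10^4 fragments/mL. Compound was added at final concentrations from 0.125 to 64 μg/mL. After 1-3 days at 28 °C, MIC was scored by eye as the lowest concentration completely inhibiting growth.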

Sclerotinia sclerotiorum = test: Antifungal activity against Sclerotinia sclerotiorum assessed as complete growth inhibition after 1 to 3 days by CLSI M38-A method; assay type: functional; method in brief: as §1
[2] = system: Fusarium oxysporum f. sp. lycopersici; test: Antifungal activity against Fusarium oxysporum f.sp. lycopersici assessed as complete growth inhibition after 1 to 3 days by CLSI M38-A method; assay type: functional
Method in brief: (§2)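 Broth microdilution in 96-well plates following CLSI M38-A. Conidial suspensions were dispensed to a final (0.5-5) × 10^4 spores/mL, with compound at final 0.125 to 64 μg/mL. Plates were incubated at 28 °C for 1-3 days. MIC was read visually as the lowest concentration giving complete growth inhibition.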

[3] = system: Fusarium oxysporum f. sp. cucumerinum; test: Antifungal activity against Fusarium oxysporum f.sp. cucumerinum assessed as complete growth inhibition after 1 to 3 days by CLSI M38-A method; assay type: functional; method in brief: as §2
Diaporthe citri = test: Antifungal activity against Diaporthe citri assessed as complete growth inhibition after 1 to 3 days by CLSI M38-A method; assay type: functional
Method in brief: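 Broth microdilution following CLSI M38-A. Mycelial-fragment suspension of the fungus at a final (0.5-5) × 10^4 fragments/mL. Antibiotic added to final concentrations of 0.125 to 64 μg/mL. Incubated at 28 °C for 1-3 days. Wells read visually; MIC is the lowest concentration giving complete growth inhibition.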

Ilyonectria destructans = test: Antifungal activity against Ilyonectria radicicola assessed as complete growth inhibition after 1 to 3 days by CLSI M38-A method; assay type: functional; method in brief: as §2
[4] = system: Colletotrichum orbiculare; test: Antifungal activity against Colletotrichum orbiculare assessed as complete growth inhibition after 1 to 3 days by CLSI M38-A method; assay type: functional; method in brief: as §2
[5] = system: Colletotrichum gloeosporioides; test: Antifungal activity against Colletotrichum gloeosporioides assessed as complete growth inhibition after 1 to 3 days by CLSI M38-A method; assay type: functional; method in brief: as §2
Colletotrichum coccodes = test: Antifungal activity against Colletotrichum cocodes assessed as complete growth inhibition after 1 to 3 days by CLSI M38-A method; assay type: functional; method in brief: as §2
Cercospora canescens = test: Antifungal activity against Cercospora canescens assessed as complete growth inhibition after 1 to 3 days by CLSI M38-A method; assay type: functional; method in brief: as §2
Aspergillus oryzae = test: Antifungal activity against Aspergillus oryzae assessed as complete growth inhibition after 1 to 3 days by CLSI M38-A method; assay type: functional; method in brief: as §2
Alternaria mali = test: Antifungal activity against Alternaria mali assessed as complete growth inhibition after 1 to 3 days by CLSI M38-A method; assay type: functional; method in brief: as §2
Alternaria brassicicola = test: Antifungal activity against Alternaria brassicola assessed as complete growth inhibition after 1 to 3 days by CLSI M38-A method; assay type: functional; method in brief: as §2

Structure (SMILES) | Activity (Solanum lycopersicum) | inhibition [1] | MIC (Rhizoctonia solani) [µg/mL] | MIC (Sclerotinia sclerotiorum) [µg/mL] | MIC [2] [µg/mL] | MIC [3] [µg/mL] | MIC (Diaporthe citri) [µg/mL] | MIC (Ilyonectria destructans) [µg/mL] | MIC [4] [µg/mL] | MIC [5] [µg/mL] | MIC (Colletotrichum coccodes) [µg/mL] | MIC (Cercospora canescens) [µg/mL] | MIC (Aspergillus oryzae) [µg/mL] | MIC (Alternaria mali) [µg/mL] | MIC (Alternaria brassicicola) [µg/mL]
C[C@H]1/C=C/C=C/C=C/C=C/C=C/[C@@H](O)[C@H](C(=O)O)[C@H](O)C[C@H](O)CCC[C@H](O)C[C@H](O)C[C@H](O)[C@@H](C)C(=O)O[C@@H]1C [STREVERTENE A] | Non-toxic | Active | > 64 | 8 (≈ 13.8 µM) | 16 (≈ 27.6 µM) | 16 (≈ 27.6 µM) | 32 (≈ 55.1 µM) | 16 (≈ 27.6 µM) | 8 (≈ 13.8 µM) | 8 (≈ 13.8 µM) | 8 (≈ 13.8 µM) | 16 (≈ 27.6 µM) | 16 (≈ 27.6 µM) | 16 (≈ 27.6 µM) | > 64
CC[C@H]1C(=O)O[C@H](C)[C@@H](C)/C=C/C=C/C=C/C=C/C=C/[C@@H](O)[C@H](C(=O)O)[C@H](O)C[C@H](O)CCC[C@H](O)C[C@H](O)C[C@@H]1O [STREVERTENE B] | Non-toxic | Active | > 64 | 8 (≈ 13.5 µM) | 8 (≈ 13.5 µM) | 8 (≈ 13.5 µM) | 32 (≈ 53.8 µM) | 16 (≈ 26.9 µM) | 4 (≈ 6.73 µM) | 8 (≈ 13.5 µM) | 8 (≈ 13.5 µM) | 32 (≈ 53.8 µM) | 10 (≈ 16.8 µM) | 16 (≈ 26.9 µM) | > 64
